Assay results as given in ChEMBL document CHEMBL4387722.
pIC50: −log10 of the molar value.

Tests used:
[1] = target: T1, Tyrosine-protein phosphatase non-receptor type 5 (Homo sapiens, UniProt P54829); assay: Inhibition of human PTPN5 expressed in Escherichia coli Rosetta 2 (DE3) using pNPP as substrate after 45 mins by spectrophotometric method
T1 sequence (P54829 whole entry): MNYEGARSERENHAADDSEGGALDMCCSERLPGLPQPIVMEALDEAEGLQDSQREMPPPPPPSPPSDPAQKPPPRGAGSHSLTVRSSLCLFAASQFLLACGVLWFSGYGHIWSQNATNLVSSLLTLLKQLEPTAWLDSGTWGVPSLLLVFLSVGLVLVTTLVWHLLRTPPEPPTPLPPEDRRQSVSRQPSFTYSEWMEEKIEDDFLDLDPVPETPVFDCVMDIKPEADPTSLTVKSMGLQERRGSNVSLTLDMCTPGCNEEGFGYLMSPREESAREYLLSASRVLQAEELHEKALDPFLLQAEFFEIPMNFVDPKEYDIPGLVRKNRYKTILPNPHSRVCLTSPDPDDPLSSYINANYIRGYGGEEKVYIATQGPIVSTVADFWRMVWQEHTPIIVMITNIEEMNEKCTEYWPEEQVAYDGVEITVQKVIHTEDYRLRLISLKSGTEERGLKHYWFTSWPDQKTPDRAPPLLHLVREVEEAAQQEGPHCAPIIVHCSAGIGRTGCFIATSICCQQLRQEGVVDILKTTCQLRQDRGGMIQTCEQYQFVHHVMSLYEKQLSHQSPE

[2] = Cytotoxicity against human HEK293 cells assessed as reduction in cell viability after 48 hrs by Alamar blue assay; assay type: cell-based
Summary of the method: (§1)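 Alamar Blue viability read-out. Human liver (THLE-3) and kidney (HEK 293) cells incubated with compound for 48 h. Tested in dose-response to derive CC50.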

[3] = target: T2, Tyrosine-protein phosphatase non-receptor type 1 (Homo sapiens, UniProt P18031); assay: Inhibition of human PTPN1 expressed in Escherichia coli Rosetta 2 (DE3) using pNPP as substrate after 45 mins by spectrophotometric method
T2 sequence (P18031 whole entry): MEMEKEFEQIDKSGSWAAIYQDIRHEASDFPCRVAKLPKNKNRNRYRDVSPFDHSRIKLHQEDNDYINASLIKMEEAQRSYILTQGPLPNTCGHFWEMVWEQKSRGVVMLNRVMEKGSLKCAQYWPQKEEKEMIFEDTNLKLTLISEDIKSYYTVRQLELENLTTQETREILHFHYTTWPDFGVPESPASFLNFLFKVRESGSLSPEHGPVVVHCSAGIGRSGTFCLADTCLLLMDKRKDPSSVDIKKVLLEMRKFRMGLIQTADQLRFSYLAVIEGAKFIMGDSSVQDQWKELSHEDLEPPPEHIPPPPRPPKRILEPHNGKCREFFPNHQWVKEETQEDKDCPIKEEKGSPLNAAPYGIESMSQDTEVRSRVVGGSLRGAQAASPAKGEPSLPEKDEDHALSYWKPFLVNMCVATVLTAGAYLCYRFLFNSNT

[4] = target: T3, Malate dehydrogenase, mitochondrial (Sus scrofa, UniProt P00346); assay: Inhibition of refolded pig heart mitochondrial MDH preincubated with Escherichia coli GroEL/GroES for 45 mins using sodium mesoxalate as substrate followed by compound addition and measured after 20 to 30 mins by spectrometric analysis
T3 sequence (P00346 whole entry): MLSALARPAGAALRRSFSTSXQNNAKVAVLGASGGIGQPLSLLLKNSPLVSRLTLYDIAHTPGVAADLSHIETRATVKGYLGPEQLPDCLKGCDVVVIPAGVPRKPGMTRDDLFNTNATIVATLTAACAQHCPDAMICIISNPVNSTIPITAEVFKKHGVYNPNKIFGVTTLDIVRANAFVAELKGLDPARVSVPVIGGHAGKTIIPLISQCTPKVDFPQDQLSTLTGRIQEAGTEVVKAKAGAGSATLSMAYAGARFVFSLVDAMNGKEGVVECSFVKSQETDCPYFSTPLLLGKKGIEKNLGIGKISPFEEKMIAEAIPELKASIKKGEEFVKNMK

E. coli GroEL/ES [5] = target: T4, E. coli GroEL/ES (Escherichia coli, UniProt P0A6F5); assay: Inhibition of Escherichia coli GroEL expressed in Escherichia coli DH5alpha/Escherichia coli GroES expressed in Escherichia coli BL21 (DE3) assessed as reduction in GroEL/GroES-mediated denatured rhodanese refolding by measuring rhodanese enzyme activity after 45 mins by Fe(SCN)3 dye based spectrometric analysis
T4 sequence (P0A6F5 whole entry, looked up): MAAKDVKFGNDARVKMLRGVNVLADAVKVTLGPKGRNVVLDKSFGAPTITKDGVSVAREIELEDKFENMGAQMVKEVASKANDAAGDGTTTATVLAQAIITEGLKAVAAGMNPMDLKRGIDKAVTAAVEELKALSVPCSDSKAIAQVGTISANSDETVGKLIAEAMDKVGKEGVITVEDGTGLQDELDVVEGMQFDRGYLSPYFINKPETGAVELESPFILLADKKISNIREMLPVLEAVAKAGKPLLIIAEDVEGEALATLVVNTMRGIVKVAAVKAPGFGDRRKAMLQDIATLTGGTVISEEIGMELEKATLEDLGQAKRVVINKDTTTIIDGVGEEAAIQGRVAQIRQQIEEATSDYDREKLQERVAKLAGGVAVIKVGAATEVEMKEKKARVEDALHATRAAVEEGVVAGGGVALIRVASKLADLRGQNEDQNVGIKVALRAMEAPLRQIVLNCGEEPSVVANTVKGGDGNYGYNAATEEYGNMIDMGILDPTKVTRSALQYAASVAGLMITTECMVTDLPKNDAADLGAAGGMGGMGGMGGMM

HSP60/HSP10 = HSP60/HSP10 (Homo sapiens, UniProt P10809); assay: Inhibition of human HSP60 expressed in Escherichia coli Rosetta 2(DE3)/human HSP10 expressed in Escherichia coli Rosetta 2(DE3) pLysS cells assessed as reduction in HSP60/HSP10-mediated denatured pig heart mitochondrial MDH refolding by measuring MDH enzyme activity using sodium mesoxalate as substrate after 40 to 60 mins by spectrometric analysis
Sequence of HSP60/HSP10 (P10809 whole entry): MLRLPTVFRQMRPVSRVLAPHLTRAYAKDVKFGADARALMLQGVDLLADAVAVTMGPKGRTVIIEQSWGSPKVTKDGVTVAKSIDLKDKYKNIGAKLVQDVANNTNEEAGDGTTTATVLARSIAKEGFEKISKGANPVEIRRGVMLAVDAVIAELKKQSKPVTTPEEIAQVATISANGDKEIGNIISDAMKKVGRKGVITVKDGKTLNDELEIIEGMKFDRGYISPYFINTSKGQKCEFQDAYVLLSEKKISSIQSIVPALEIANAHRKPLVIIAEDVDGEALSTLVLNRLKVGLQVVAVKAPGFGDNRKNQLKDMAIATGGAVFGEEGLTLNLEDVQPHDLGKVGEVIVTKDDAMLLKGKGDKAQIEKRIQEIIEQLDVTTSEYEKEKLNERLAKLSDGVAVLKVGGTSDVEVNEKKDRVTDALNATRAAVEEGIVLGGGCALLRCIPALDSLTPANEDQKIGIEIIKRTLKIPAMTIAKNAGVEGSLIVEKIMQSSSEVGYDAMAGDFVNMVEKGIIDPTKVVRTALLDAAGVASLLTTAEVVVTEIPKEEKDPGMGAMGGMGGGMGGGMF
Sequence of HSP60/HSP10 (P61604 whole entry, further chain): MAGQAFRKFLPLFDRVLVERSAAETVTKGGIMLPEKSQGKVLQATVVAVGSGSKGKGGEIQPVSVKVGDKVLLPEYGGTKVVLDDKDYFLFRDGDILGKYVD

[6] = target: T5, Tyrosine-protein phosphatase non-receptor type 2 (Homo sapiens, UniProt P17706); assay: Inhibition of human PTPN2 expressed in Escherichia coli Rosetta 2 (DE3) using pNPP as substrate after 45 mins by spectrophotometric method
T5 sequence (P17706 whole entry): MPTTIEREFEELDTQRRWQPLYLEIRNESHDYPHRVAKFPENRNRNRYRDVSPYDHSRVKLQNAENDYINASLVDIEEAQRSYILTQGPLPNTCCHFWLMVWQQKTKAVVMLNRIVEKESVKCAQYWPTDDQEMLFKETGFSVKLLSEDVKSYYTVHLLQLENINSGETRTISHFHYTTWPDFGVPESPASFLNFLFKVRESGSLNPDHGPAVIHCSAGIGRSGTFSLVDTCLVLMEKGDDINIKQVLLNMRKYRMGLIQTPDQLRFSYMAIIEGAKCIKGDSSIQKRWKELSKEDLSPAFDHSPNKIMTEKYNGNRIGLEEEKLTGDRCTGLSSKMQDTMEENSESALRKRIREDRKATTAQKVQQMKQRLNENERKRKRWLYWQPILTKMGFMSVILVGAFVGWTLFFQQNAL

E. coli GroEL/ES [7] = target: T4, E. coli GroEL/ES; assay: Inhibition of Escherichia coli GroEL expressed in Escherichia coliDH5alpha/Escherichia coli GroES expressed in Escherichia coli BL21 (DE3) assessed as reduction in GroEL/GroES-mediated denatured pig heart mitochondrial MDH refolding by measuring MDH enzyme activity using sodium mesoxalate as substrate after 20 to 40 mins by spectrometric analysis
[8] = target: T6, Phosphotyrosine protein phosphatase (Mycobacterium tuberculosis, UniProt A0A045ISB3); assay: Inhibition of Mycobacterium tuberculosis His-tagged PtpB expressed in Escherichia coli Rosetta 2 (DE3) using pNPP as substrate after 30 mins by spectrophotometric method
T6 sequence (A0A045ISB3 whole entry): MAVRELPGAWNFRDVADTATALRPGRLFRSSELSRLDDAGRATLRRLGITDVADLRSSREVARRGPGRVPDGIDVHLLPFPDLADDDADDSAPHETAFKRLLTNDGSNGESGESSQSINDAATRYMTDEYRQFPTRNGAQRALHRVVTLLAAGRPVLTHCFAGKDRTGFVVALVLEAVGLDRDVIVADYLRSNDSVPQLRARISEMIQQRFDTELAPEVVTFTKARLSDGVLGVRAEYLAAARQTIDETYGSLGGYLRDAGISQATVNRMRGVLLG

[9] = system: Mycobacterium tuberculosis; assay: Antitubercular activity against Mycobacterium tuberculosis H37Rv after 5 days at 200 uM relative to control; assay type: functional; conditions: 120 h
Summary of the method: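 M. tuberculosis grown in liquid culture with compound at a fixed 200 μM for 5 days. Growth inhibition expressed as percent of control.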

[10] = Cytotoxicity against human THLE3 cells assessed as reduction in cell viability after 48 hrs by Alamar blue assay; assay type: cell-based; summary of the method: as §1
[11] = Inhibition of refolded rhodanese (unknown origin) preincubated with Escherichia coli GroEL/GroES for 60 mins by measuring rhodanese enzyme activity followed by compound addition by Fe(SCN)3 dye based spectrometric analysis; parameters: species or system Homo sapiens

Row | Structure (SMILES) | pIC50 [1] | CC50 at 48 h [2] | pIC50 [3] | pIC50 [4] | pIC50 (E. coli GroEL/ES [5]) | pIC50 (HSP60/HSP10) | pIC50 [6] | pIC50 (E. coli GroEL/ES [7]) | pIC50 [8] | inhibition at 200 µM [9] | CC50 at 48 h [10] | pIC50 [11]
1 | O=S(=O)(Nc1ccc(-c2nc3ccccc3o2)cc1)c1ccc(Cl)c(Cl)c1 | 4.52 | > 100 µM | 4.54 | < 4.20 | 3.98 | 4.60 | 4.48 | 4.37 | 4.60 | 37% | 84 µM | < 4.00
2 | Cc1ccc(S(=O)(=O)Nc2ccc(-c3nc4ccccc4o3)cc2)cc1 | 4.35 | 88 µM | 4.38 | < 4.20 | 3.80 | < 4.00 | 4.31 | < 4.00 | 4.28 | 28% | 82 µM | < 4.00
3 | O=S(=O)(Nc1ccc(-c2nc3ccccc3o2)cc1)c1ccc(Cl)c(C(F)(F)F)c1 | 4.47 | 69 µM | 4.55 | < 4.20 | 4.17 | 4.92 | 4.55 | 4.64 | 4.54 | 18% | 81 µM | < 4.00
4 | O=S(=O)(Nc1ccc2oc(-c3ccccc3)nc2c1)c1ccc(C(F)(F)F)cc1 | 4.57 | 74 µM | 4.44 | < 4.20 | 3.80 | < 4.00 | 4.36 | 4.19 | 4.59 | 0% | 49 µM | < 4.00
5 | Cc1cccc(S(=O)(=O)Nc2ccc(-c3nc4ccccc4o3)cc2)c1 | 4.55 | > 100 µM | 4.43 | < 4.20 | 3.78 | < 4.00 | 4.40 | 4.04 | 4.40 | 13% | 81 µM | < 4.00
6 | O=S(=O)(Nc1ccc2oc(-c3ccccc3)nc2c1)c1ccc(Cl)c(Cl)c1 | 4.60 | 71 µM | 4.46 | < 4.20 | 3.82 | < 4.00 | 4.48 | 4.10 | 4.48 | 22% | 55 µM | < 4.00
7 | O=S(=O)(Nc1ccc(-c2nc3ccccc3o2)cc1)c1ccccc1Cl | 4.29 | > 100 µM | 4.23 | < 4.20 | 3.77 | < 4.00 | 4.19 | 4.07 | 4.33 | 11% | > 100 µM | < 4.00
8 | O=S(=O)(Nc1ccc(-c2nc3ccccc3o2)cc1)c1cccc(Cl)c1 | 3.26 | > 100 µM | 4.43 | < 4.20 | 3.77 | 4.27 | 4.17 | 4.10 | 4.37 | 33% | 83 µM | < 4.00
9 | COc1ccc(Cl)cc1S(=O)(=O)Nc1ccc(-c2nc3ccccc3o2)cc1 | 4.43 | 75 µM | 4.68 | < 4.20 | 4.08 | < 4.00 | 4.55 | 4.23 | 4.54 | 0% | 42 µM | < 4.00
